# Compound activity as filed in PubChem.
# RAM network inh: inhibitors of the yeast RAM network, primary screen, dse1pr::URA3 reporter, 5-FOA selection; 190,000 tested, 1.8% active; S. cerevisiae dse1pr::URA3 reporter, 5-FOA growth OD615, 2 d; analog-sensitive cbk1-as2 kinase mutant strain; inhibition, % at 50 µM;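 active means inhibition above a set limit, 3 SD over mean compound inhibition, cut at about 8.4% in these data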;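 further: 0% = DMSO-only wells with no growth and 100% = 10 µM 1-NA-PP1 full growth; inhibition rescues growth on 5-FOA so higher OD means more RAM inhibition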
# NPY-Y1 antag: NPY-Y1 receptor antagonists, primary screen, cell-based; inhibition, % at 3.6 µM; 200,000 tested, 1% active; AID 1040, 2008; HEK293-CNG Y1 cells, membrane potential fluorescence; NPY at EC95, then isoproterenol;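 active means inhibition above the campaign mean inhibition of all tested compounds plus 3 SD, cut at about 20% in these data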;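 further: 0% = DMSO wells given NPY plus isoproterenol and 100% = isoproterenol alone without NPY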
# Target sequence (P25929 whole entry, looked up): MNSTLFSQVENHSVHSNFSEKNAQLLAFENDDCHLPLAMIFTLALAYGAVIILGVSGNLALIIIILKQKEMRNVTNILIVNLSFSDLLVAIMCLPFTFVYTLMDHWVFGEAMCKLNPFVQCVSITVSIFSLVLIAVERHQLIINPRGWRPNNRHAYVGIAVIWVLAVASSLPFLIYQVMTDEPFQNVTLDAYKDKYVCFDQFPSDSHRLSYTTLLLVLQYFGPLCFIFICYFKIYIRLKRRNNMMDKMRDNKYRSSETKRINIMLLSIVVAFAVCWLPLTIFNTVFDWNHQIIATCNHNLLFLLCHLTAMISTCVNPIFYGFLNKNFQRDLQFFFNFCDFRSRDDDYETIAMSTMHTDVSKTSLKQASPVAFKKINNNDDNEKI
#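 Assay system: HEK293 Y1/CNG channel cell line; Doses: single compound dose of 3.6 µM, 0.4% DMSO; Timing: dye 3 h, compound 60 min room temperature, stimulation 45 min; Technique: Membrane-potential fluorescent dye readout; Measure: % inhibition of NPY effect.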
# WT yeast gro inh: growth inhibition of WT strain, primary screen, mitochondrial fusion inhibitor project, WT and mutant strains, chemical genetic; 190,000 tested, 2.1% active; inhibition, % at 10 µM; mitochondrial fusion phenotypic screen; in the data active means inhibition above about 58%; tested in S. cerevisiae
# NPY Y2 blocker: NPY-Y2 receptor antagonists, primary screen, cell-based; Neuropeptide Y receptor type 2 (Homo sapiens), P49146; NPY-Y2 expressing cells, antagonist mode; inhibition, % at 2.7 µM; 140,000 tested, 0.99% active; AID 793, 2007; in the data active means inhibition above about 17%;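 further: 0% = vehicle with agonist challenge and 100% = reference antagonist with challenge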
# NPY1 pot ag: NPY-Y1 receptor potentiators or agonists, primary screen, cell-based | Neuropeptide Y receptor type 1 (Homo sapiens), P25929 | NPY-Y1 expressing cells, potentiator/agonist activation | activation, % at 3.6 µM | 220,000 tested, 0.37% active | AID 1304, 2008; in the data active means activation above about 33%, passing the limit was not always enough;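 further: cells stimulated with NPY at EC10 then isoproterenol at EC100; 0% = low agonist plus stimulus and 100% = saturating agonist plus stimulus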
# NPY-Y2 PAM-ag: NPY-Y2 potentiators or agonists, primary screen, cell-based | Neuropeptide Y receptor type 2 (Homo sapiens), P49146 | cells expressing NPY-Y2, potentiator/agonist read-out | 220,000 tested, 0.45% active | activation, % at 3.6 µM; in the data active means activation above about 27%;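 further: cells stimulated with NPY near EC25 plus isoproterenol at EC100; 0% = vehicle plus submaximal agonist and 100% = vehicle plus saturating agonist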
# * marks the source's active call; other numbers are inactive results; nt = no result shown. Compounds with a hit are over-represented: about 4.9% of the library has one in this group of screens.
SMILES,RAM network inh,NPY-Y1 antag,WT yeast gro inh,NPY Y2 blocker,NPY1 pot ag,NPY-Y2 PAM-ag
CCOc1ccccc1C1C(C(=O)OC)=C(N)OC2=C1C(=O)CCC2 (configuration not stated),1.3,1.8,-2.6,1.1,-6.8,2.2
O=C(c1ccc(Br)cc1)c1cc([N+](=O)[O-])ccc1N1CCCCC1,4.8,37.7*,27.8,17.3*,-6.3,-11.4
O=C(NCc1ccccc1)C1=C[C@H](C2CCCCC2)C[C@H](OCc2ccc(CO)cc2)O1,11.2*,0.2,41.1,nt,-3.1,-8.8
Cc1cccn2cc(CSc3nnc(Nc4ccc(C(C)C)cc4)s3)nc12,-1.3,1.8,67.8*,2.3,2.5,-5.9
Cc1cc2cc(CN(CC3CCCO3)C(=S)Nc3ccccc3)c(=O)[nH]c2cc1C (configuration not stated),3.3,5.2,11.8,5.2,-14.5,10.9
COc1ccc2cc(S(=O)(=O)N3CCCCCC3)ccc2c1,4.1,1.9,12.1,nt,5.7,5.3
Cn1c(SCc2cnc(-c3ccccc3)s2)nnc1C1COc2ccccc2O1 (configuration not stated),3.7,3.4,-4.0,0.8,14.2,0.6
CCOC(=O)c1nn(-c2ccccc2C)c2nc(Nc3ccccc3)cc(=O)n12,8.4*,4.3,19.1,4.5,-3.1,0.2
CCc1nnc(NC(=O)c2cccc(C(=O)Nc3nnc(CC)s3)n2)s1,1.1,5.2,63.1*,2.0,-14.2,-1.0
O=C(Cn1c(-c2cscn2)nc2ccccc21)Nc1cc(F)ccc1F,-0.7,-0.1,12.2,3.0,-26.1,3.7
N=c1c2c(-c3ccccc3)c(-c3ccccc3)oc2ncn1CCN1CCOCC1,1.2,5.8,-9.2,1.7,-2.8,0.0
OC(CNCCc1ccccc1)COc1ccc(OCC(O)CNCCc2ccccc2)cc1 (configuration not stated),nt,nt,nt,nt,-6.2,0.7
Cc1ccccc1NS(=O)(=O)c1cc(C(=O)N2CCc3ccccc3C2)ccc1C,5.1,8.0,80.9*,3.4,5.3,-0.8
CC(C)C(NC(=O)c1ccc(C(C)(C)C)cc1)C(=O)NC1=NCCS1 (configuration not stated),0.9,0.2,62.9*,3.5,12.7,-15.0
COc1cc(Cl)c(C)cc1NC(=O)c1cccc(OC)c1OC,10.3*,11.1,11.1,nt,-30.7,-20.5
COc1ccc(Nc2nc(-c3ccccc3)c3ccccc3n2)cc1,0.9,9.3,64.0*,2.5,3.7,-5.2
Cc1c(CN2CCC(CO)(CCOc3ccccc3)CC2)[nH]c2c(Cl)cccc12,-0.8,5.4,92.9*,nt,-6.3,-8.5
O=C(OC1CCCCC1)c1ccc2c(c1)C1C=CCC1C(C(=O)O)N2 (configuration not stated),11.4*,-5.5,21.1,0.2,0.4,2.3
CC1Cc2ccccc2N1C(=S)Nc1ccc(S(N)(=O)=O)cc1 (configuration not stated),0.8,-0.2,-13.1,0.2,5.9,8.9
Nc1nc(Cl)nc2c1ncn2[C@@H]1O[C@H](CO)[C@@H](O)[C@H]1O,3.2,85.1*,-2.3,101.8*,-77.6,-21.5
O=C(c1nc2ccc(Cl)cn2c1CNCC[C@@H]1C[C@@H]2C=C[C@H]1C2)N1CCCCCCC1,2.2,17.9,33.8,nt,3.1,-1.5
C=CCN(CC=C)CCCOc1ccc(C)cc1OC,3.5,5.1,0.1,nt,-19.2,6.8
COc1ccccc1OCC(=O)N(Cc1nc(-c2ccc(Cl)cc2)no1)C(C)C,2.0,4.4,27.3,6.5,-22.6,2.2
S=C(Nc1ccc(Cl)cc1)Nc1cccc2cnccc12,0.1,-5.5,61.6*,1.7,-12.0,5.9
COc1c(Cl)cc(Cl)cc1CNCCNCC(C)O (configuration not stated),-0.1,1.3,-8.1,4.5,0.7,-13.4
SMILES,RAM network inh,NPY-Y1 antag,WT yeast gro inh,NPY Y2 blocker,NPY1 pot ag,NPY-Y2 PAM-ag
Cc1noc(C)c1S(=O)(=O)N(CCc1ccccc1)Cc1ccccc1,1.7,24.3*,69.7*,20.2*,-17.4,-23.0
COc1cccc(C2=NOC(C(=O)NC(C)(C)C)C2)c1 (configuration not stated),1.6,-1.4,14.0,-1.6,6.4,-11.1
O=C(CN1CCN(S(=O)(=O)c2ccccc2F)CC1)Nc1ccccc1C(=O)c1ccccc1,10.5*,4.8,16.3,nt,-4.0,-0.6
COc1ccccc1NC(=O)c1cc(S(=O)(=O)N2CCC3(CC2)OCCO3)ccc1F,9.6*,8.3,-8.2,-2.1,-0.1,-4.3
CN(C)c1ccc(O)c2c1CC1CC3[C@@H](N(C)C)C(=O)C(C(N)=O)=C(O)[C@]3(O)C(=O)C1=C2O (some centres not stated),0.7,1.3,60.2*,1.0,-2.7,-1.4
CCNc1nc(NC(C)(C)C)nc(N2CCCC2)n1,0.0,3.6,60.5*,11.1,0.9,10.8
CCOC(=O)c1sc(=S)n(-c2ccccc2Cl)c1C,nt,nt,nt,nt,8.3,-5.8
Cc1ccc(S(=O)(=O)N(C)C)cc1NC(=O)COC(=O)/C=C/c1cnc2ccccc2n1,8.9*,10.7,5.6,nt,-6.9,12.3
COc1cc(C(F)(F)F)c(C(=O)N(C)Cc2cccc(Cl)c2)cn1,nt,nt,nt,nt,-9.4,1.9
Fc1ccccc1Nc1nc(NCc2ccco2)nc(N2CCOCC2)n1,3.2,5.1,-4.7,nt,-16.6,-3.3
COCCN(C(=S)Nc1ccccc1C)C(C)c1cccnc1 (configuration not stated),2.3,1.3,-16.9,1.6,-12.6,5.9
O=c1c2ccccc2c(-c2ccccc2)nn1Cc1c(Cl)cccc1Cl,5.4,3.5,61.4*,2.7,4.5,0.8
COc1ccc(N2CCN(CC(=O)Nc3ccccc3SC)CC2)cc1,0.9,-0.8,5.6,nt,-20.8,-17.8
CCCCN1C(=O)C(NC(C)=O)c2cc(Br)ccc21 (configuration not stated),1.9,26.6*,6.9,19.7*,13.6,-4.2
Cc1ccc(S(=O)(=O)Nc2cccc3ncccc23)s1,0.0,-4.2,71.0*,0.8,-12.8,-12.8
Cn1c(=O)c2c(nc(N3CCCCCC3)n2Cc2cccc3ccccc23)n(C)c1=O,4.2,0.0,80.8*,5.2,-6.2,-7.6
CC(=O)Nc1ccc(Oc2nc(C)cc(C)n2)cc1,1.5,-1.4,-6.2,1.1,-27.3,8.8
CCOC(=O)c1c(NC(=O)CN2CCC(C)CC2)sc(C)c1C,0.6,0.7,-6.6,nt,-7.6,-5.6
COc1cc2nc(SCc3ccc(F)cc3)n(Cc3cccs3)c(=N)c2cc1OC,4.0,8.3,1.1,-1.1,12.5,1.6
COc1ccc(OC(=O)CN2C(=O)C3C4CCC(C4)C3C2=O)cc1 (configuration not stated),1.1,4.0,-10.0,-1.4,4.5,-1.3
Fc1ccccc1N1CCN(C(c2ccncc2)c2nnnn2C2CCCC2)CC1 (configuration not stated),-1.0,1.8,-3.7,8.5,-9.5,5.0
COc1ccccc1-n1cc(C(=O)c2cc(Cl)ccc2O)cc(C#N)c1=O,9.7*,-3.1,-13.6,nt,-0.8,13.1
